Measured values gathered from unrelated publications.
Lines come from different studies, so protocols differ.
Target: Rho-associated protein kinase 2 (ROCK2, Homo sapiens, UniProt O75116)

Cn1cc(-c2cc(F)cc(N3CCn4c(cc5c4CCCC5)C3=O)c2CO)cc(Nc2ccc(N3CCN(C4COC4)CC3)cn2)c1=O  inhibition (enzyme activity, inhibitor; 0.1 µM): 1%
Nc1ncc(-c2nc(N3CCOCC3)nc(N3CCOCC3)n2)c(C(F)F)n1  remaining binding (binding, competition with immobilised ligand; 10 µM): 100%
COc1ncccc1-c1cnn2ccc(N3CCN(C(=O)OC(C)C)CC3)nc12  remaining binding (binding, competition with immobilised ligand; 1 µM): 86%
Cc1nn(C)cc1-c1nc2c(N3CCN(Cc4ccc(Cl)cc4)CC3)c(Cl)cnc2[nH]1  remaining binding (binding, competition with immobilised ligand; 1 µM): 35%
N#CC1(c2ccccn2)CCN(Cc2cc(C(=O)O)c(=O)n3ccccc23)CC1  remaining binding (cell-free assay, competition with immobilised ligand; 1 µM): 85%
O=c1[nH]c2ccccc2n1C1CCN(Cc2ccc(-c3[nH]c4cc5ncnc5cc4nc3-c3ccccc3)cc2)CC1  remaining signal (cell-free assay; 0.5 µM): 109%
C#Cc1n[nH]c2c(-c3cn([C@@H](C)c4ccccc4)c(=O)[nH]c3=O)cc(F)cc12  inhibition (enzyme activity, inhibitor; 0.1 µM): 3%
COc1cc(Nc2ncc(F)c(Nc3ccc4c(n3)NC(=O)C(C)(C)O4)n2)cc(OC)c1OC  inhibition (binding; 10 µM): 86%
CC(C)(C)c1cc(C=C(C#N)C#N)cc(Br)c1O  remaining activity (enzyme activity, inhibitor; 0.5 µM): 95.6%
Cn1cncc1[C@@](O)(COc1ccc(C#N)cc1-c1ccc(OC(F)(F)F)cc1)c1ccc(C#N)cc1  remaining binding (cell-free assay, competition with immobilised ligand; 1 µM): 100%
C#Cc1n[nH]c2c(-c3cn(C(C)c4ccccn4)c(=O)[nH]c3=O)cc(F)cc12 (stereo not drawn)  inhibition (enzyme activity, inhibitor; 1 µM): 4.2%
Cn1cc(-c2cccc(N3CCc4c(sc5c4CC(C)(C)C5)C3=O)c2CO)cc(Nc2ccncn2)c1=O  inhibition (enzyme activity, inhibitor; 1 µM): 1%
